Data taken from ChEMBL document CHEMBL1125346, “Guanidinophenyl-substituted enol lactones as selective, mechanism-based inhibitors of trypsin-like serine proteases” (J Med Chem, 1992).

Legend:
[1] = target: Chymotrypsinogen A (Bos taurus) (UniProt P00766); experiment: Percent activity regained after N2H4 treatment for alpha-chymotrypsin (17 nM); type: functional
[2] = target: Chymotrypsinogen A (Bos taurus) (UniProt P00766); experiment: Time for which maximum percent inhibition by the compound was determined against alpha-chymotrypsin (17 nM); type: functional
Outline: (§1)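 Enzyme incubated with excess lactone added from DMSO stock (final 10% DMSO); aliquots over 2 h diluted into substrate: chymotrypsin Suc-AAPF-pNA 315 µM, pH 7.2, 410 nm; t-PA Spectrozyme t-PA 0.2 mM, Tris-imidazole pH 8.4, 405 nm; HNE MeO-Suc-AAPV-pNA 150 µM, pH 7.4, 410 nm; plasmin Ts-GPK-pNA 157.4 µM, pH 7.8, 404 nm; thrombin Ts-GPR-pNA 75 µM, pH 8.0, 408 nm; trypsin Z-VGR-pNA 155 µM, pH 7.2, 404 nm. Activity given relative to a no-lactone control. Some runs used a 10-min substrate-free delay after dilution. ∞ means no recovery over 2 h.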

[3] = target: Chymotrypsinogen A (Bos taurus) (UniProt P00766); experiment: Time for which maximum percent inhibition persists was determined against alpha-chymotrypsin (17 nM); * =no enzyme activity was recovered over 2 h; type: functional; outline: as §1
[4] = target: Chymotrypsinogen A (Bos taurus) (UniProt P00766); experiment: Acylation rate constant against Chymotrypsinogen
Outline: (§2)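 Competitive substrate assay: lactone (DMSO, final 10% v/v) and chromogenic substrate combined in buffer, enzyme added, absorbance followed to steady state. Turnover-corrected semilog plot gives kobs; I0 vs I0/kobs replot (eq 6) with separately determined Km yields Ki and ka. Where no burst was seen, Ki was estimated from Km(app) replots using 15-s initial velocities. Buffers and substrates as in incubation assay.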

[5] = target: Chymotrypsinogen A (Bos taurus) (UniProt P00766); experiment: Substrate binding constant against Chymotrypsinogen; outline: as §2
[6] = target: Chymotrypsinogen A (Bos taurus) (UniProt P00766); experiment: Second order rate constant against Chymotrypsinogen; outline: as §2
[7] = target: T1, Neutrophil elastase (Homo sapiens) (UniProt P08246); experiment: Maximum percent inhibition persists was determined against human neutrophil elastase HNE 66 nM; outline: as §1
T1 sequence (whole entry): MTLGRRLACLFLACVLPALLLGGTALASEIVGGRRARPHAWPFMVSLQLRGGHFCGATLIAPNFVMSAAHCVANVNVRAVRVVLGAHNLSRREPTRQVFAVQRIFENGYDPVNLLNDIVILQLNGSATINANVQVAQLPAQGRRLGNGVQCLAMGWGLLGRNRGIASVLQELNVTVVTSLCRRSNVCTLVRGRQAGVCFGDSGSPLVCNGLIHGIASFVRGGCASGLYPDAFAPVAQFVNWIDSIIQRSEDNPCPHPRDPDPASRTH

[8] = target: T1, Neutrophil elastase (Homo sapiens); experiment: Time for which maximum percent inhibition persists was determined against human neutrophil elastase HNE(66 nM); type: functional; outline: as §1
[9] = target: T1, Neutrophil elastase (Homo sapiens); experiment: Time for which maximum percent inhibition by the compound was determined against human neutrophil elastase HNE(66 nM); type: functional; outline: as §1
[10] = target: Plasminogen (Homo sapiens) (UniProt P00747); experiment: Time to reach maximum percent inhibition by the compound was determined against plasmin(625 nM); type: functional
Sequence of Plasminogen (Homo sapiens) (P00747 97-580 limits assumed): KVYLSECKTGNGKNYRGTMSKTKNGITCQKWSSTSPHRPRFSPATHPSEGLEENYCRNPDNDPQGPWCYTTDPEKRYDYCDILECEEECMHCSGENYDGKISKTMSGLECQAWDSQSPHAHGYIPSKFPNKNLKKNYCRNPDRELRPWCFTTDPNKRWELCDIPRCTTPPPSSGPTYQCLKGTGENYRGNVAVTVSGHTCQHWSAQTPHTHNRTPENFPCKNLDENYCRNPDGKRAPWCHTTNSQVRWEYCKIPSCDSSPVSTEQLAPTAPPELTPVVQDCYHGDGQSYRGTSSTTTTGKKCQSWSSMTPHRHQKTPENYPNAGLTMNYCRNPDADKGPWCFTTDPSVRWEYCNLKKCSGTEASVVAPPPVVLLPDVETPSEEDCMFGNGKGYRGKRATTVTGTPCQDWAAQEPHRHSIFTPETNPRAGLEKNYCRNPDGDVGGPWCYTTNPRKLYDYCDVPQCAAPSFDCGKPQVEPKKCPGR
Sequence of Plasminogen (Homo sapiens) (P00747 581-810 limits assumed): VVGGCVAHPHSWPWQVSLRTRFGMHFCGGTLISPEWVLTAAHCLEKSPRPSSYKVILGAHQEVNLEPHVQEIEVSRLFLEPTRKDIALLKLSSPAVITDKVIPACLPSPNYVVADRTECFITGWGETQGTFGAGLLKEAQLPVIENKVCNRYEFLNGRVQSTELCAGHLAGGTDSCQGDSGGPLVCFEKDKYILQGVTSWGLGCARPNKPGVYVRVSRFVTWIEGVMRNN
Outline: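 Plasmin plus excess lactone (10% final DMSO) was sampled over 2 h into Ts-Gly-Pro-Lys-pNA (157.4 μM) in 0.05 M phosphate, pH 7.8. The slope at 404 nm, relative to an enzyme-only control, gave residual activity. Minutes needed to reach maximal inhibition were reported.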

[11] = target: Plasminogen (Homo sapiens) (UniProt P00747); experiment: Percent activity regained after N2H4 treatment for plasmin(625 nM); type: functional
[12] = target: Plasminogen (Homo sapiens) (UniProt P00747); experiment: Substrate binding constant against plasmin; outline: as §2
[13] = target: Plasminogen (Homo sapiens) (UniProt P00747); experiment: Second order rate constant against plasmin; outline: as §2
[14] = target: Plasminogen (Homo sapiens) (UniProt P00747); experiment: Time for which maximum percent inhibition persists was determined against plasmin(625 nM); * =no enzyme activity was recovered over 2 h; type: functional; outline: as §1
[15] = target: Plasminogen (Homo sapiens) (UniProt P00747); experiment: Maximum percent inhibition by the compound was determined against plasmin(625 nM); outline: as §1
[16] = target: Plasminogen (Homo sapiens) (UniProt P00747); experiment: Acylation rate constant against plasmin; outline: as §2
[17] = target: Tissue-type plasminogen activator (Homo sapiens) (UniProt P00750); experiment: Percent activity regained after N2H4 treatment for Tissue plasminogen activator 19.4 nM); type: functional
Sequence of Tissue-type plasminogen activator (Homo sapiens) (P00750 36-562 limits assumed): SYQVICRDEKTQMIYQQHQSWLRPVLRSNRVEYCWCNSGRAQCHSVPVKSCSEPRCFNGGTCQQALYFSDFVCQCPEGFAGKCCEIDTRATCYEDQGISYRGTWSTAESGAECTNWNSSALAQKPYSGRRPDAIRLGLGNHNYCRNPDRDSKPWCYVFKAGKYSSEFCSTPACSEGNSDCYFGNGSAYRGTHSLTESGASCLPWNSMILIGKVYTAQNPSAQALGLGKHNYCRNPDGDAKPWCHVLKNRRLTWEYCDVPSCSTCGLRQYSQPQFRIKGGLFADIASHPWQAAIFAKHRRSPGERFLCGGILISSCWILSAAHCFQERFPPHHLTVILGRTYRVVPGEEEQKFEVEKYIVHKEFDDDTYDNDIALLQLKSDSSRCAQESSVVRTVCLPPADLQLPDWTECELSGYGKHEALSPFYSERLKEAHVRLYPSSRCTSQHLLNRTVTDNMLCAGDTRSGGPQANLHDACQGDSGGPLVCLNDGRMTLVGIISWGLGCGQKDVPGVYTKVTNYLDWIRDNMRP

[18] = target: Tissue-type plasminogen activator (Homo sapiens) (UniProt P00750); experiment: Maximum percent inhibition by the compound was determined against Tissue plasminogen activator (19.4 nM); outline: as §1
[19] = target: Tissue-type plasminogen activator (Homo sapiens) (UniProt P00750); experiment: Substrate binding constant against Tissue plasminogen activator; outline: as §2
[20] = target: Tissue-type plasminogen activator (Homo sapiens) (UniProt P00750); experiment: Time for which maximum percent inhibition persists was determined against Tissue plasminogen activator (19.4 nM); * =no enzyme activity was recovered over 2 h; type: functional; outline: as §1
[21] = target: Tissue-type plasminogen activator (Homo sapiens) (UniProt P00750); experiment: Time to reach maximum percent inhibition by the compound was determined against Tissue plasminogen activator (19.4 nM); type: functional
Outline: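 Tissue plasminogen activator was exposed to excess lactone (10% final DMSO). Over 2 h, aliquots were diluted into Spectrozyme t-PA (0.2 mM) in Tris-imidazole, I 0.3, pH 8.4. Hydrolysis at 405 nm gave residual activity relative to an enzyme-only control. The time (min) to reach maximal percent inhibition was recorded.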

[22] = target: Prothrombin (Homo sapiens) (UniProt P00734); experiment: Substrate binding constant against thrombin; outline: as §2
[23] = target: Prothrombin (Homo sapiens) (UniProt P00734); experiment: Second order rate constant against thrombin; outline: as §2
[24] = target: Prothrombin (Homo sapiens) (UniProt P00734); experiment: Time to reach maximum percent inhibition by the compound was determined against thrombin (1.93 nM); type: functional
Outline: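 Thrombin was incubated with excess lactone (DMSO, 10% final). Aliquots over 2 h were diluted into Ts-Gly-Pro-Arg-pNA (75 μM) in 0.05 M phosphate, 0.01 M EDTA, 10 g/L PEG 8000, 10 mg/L aprotinin, pH 8.0, and read at 408 nm against a no-lactone control. Time to maximal inhibition was recorded.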

[25] = target: T2, Serine protease 1 (Bos taurus) (UniProt P00760); experiment: Time to reach maximum percent inhibition by the compound was determined against trypsin (14.6 nM); type: functional
T2 sequence (whole entry): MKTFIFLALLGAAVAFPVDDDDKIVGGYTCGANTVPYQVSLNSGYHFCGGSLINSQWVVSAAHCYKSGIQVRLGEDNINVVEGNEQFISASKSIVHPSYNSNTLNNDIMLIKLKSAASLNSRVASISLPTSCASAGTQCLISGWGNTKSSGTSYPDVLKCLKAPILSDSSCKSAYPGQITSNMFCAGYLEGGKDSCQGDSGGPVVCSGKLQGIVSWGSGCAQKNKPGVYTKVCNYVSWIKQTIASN
Outline: (§3)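 Trypsin was incubated with excess lactone added from DMSO stock (10% final DMSO). Aliquots taken over 2 h were diluted into Z-Val-Gly-Arg-pNA (155 μM) in 0.2 M phosphate, pH 7.2, and read at 404 nm. Activity came from the absorbance slope versus a no-lactone control. Reported are minutes to maximal inhibition and minutes it persisted; ∞ means no recovery within 2 h.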

[26] = target: T2, Serine protease 1 (Bos taurus); experiment: Time for which maximum percent inhibition persists was determined against trypsin (14.6 nM); type: functional; outline: as §3
[27] = target: Prothrombin (Homo sapiens) (UniProt P00734); experiment: Maximum percent inhibition by the compound was determined against thrombin (1.93 nM); outline: as §1
[28] = target: Prothrombin (Homo sapiens) (UniProt P00734); experiment: Acylation rate constant against thrombin; outline: as §2
[29] = target: Prothrombin (Homo sapiens) (UniProt P00734); experiment: Percent activity regained after N2H4 treatment for thrombin (1.93 nM); type: functional
[30] = target: T2, Serine protease 1 (Bos taurus); experiment: Maximum percent inhibition by the compound was determined against trypsin (14.6 nM); outline: as §1
[31] = Ratio of initial inhibitor concentration to initial Chymotrypsinogen concentration
Outline: (§4)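 Ratio I0/E0 of lactone to enzyme in the 2-h incubation assay; lactone added from DMSO stock to buffered enzyme (final 10% DMSO).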

[32] = Ratio of initial inhibitor concentration to initial HNE concentration; outline: as §4
[33] = Ratio of initial inhibitor concentration to initial Plasmin concentration; outline: as §4
[34] = Ratio of initial inhibitor concentration to initial t-PA concentration; outline: as §4
[35] = Ratio of initial inhibitor concentration to initial thrombin concentration; outline: as §4
[36] = Ratio of initial inhibitor concentration to initial trypsin concentration; outline: as §4
[37] = Ratio of initial inhibitor concentration to initial urokinase concentration; outline: as §4
[38] = target: Chymotrypsinogen A (Bos taurus) (UniProt P00766); experiment: Maximum percent inhibition persists was determined against Chymotrypsinogen (17 nM); outline: as §1
[39] = target: T3, Urokinase-type plasminogen activator (Homo sapiens, UniProt P00749); experiment: Percent activity regained after N2H4 treatment for Urokinase-type plasminogen activator (300 nM); type: functional
[40] = target: Prothrombin (Homo sapiens) (UniProt P00734); experiment: Time for which maximum percent inhibition persists was determined against thrombin (1.93 nM); * =no enzyme activity was recovered over 2 h; type: functional; outline: as §1
[41] = target: T3, Urokinase-type plasminogen activator
[42] = target: T3, Urokinase-type plasminogen activator; remark: listed apart in the source
[43] = target: T3, Urokinase-type plasminogen activator; experiment: Acylation rate constant against urokinase

Activity [1]: 32%
TIME [2]: 0.25 h
TIME [3]: No enzyme activity
Ka [4]: 7.22 min⁻¹
Ks [5]: 2.4 µM
Rate [6]: 3 ka/Ks
inhibition [7]: 38%
TIME [8]: 1.5 h
TIME [9]: 0.5 h
TIME [10]: 0 h
Activity [11]: 14%
Ks [12]: 0.03 µM
Rate [13]: 453 ka/Ks
TIME [14]: No enzyme activity
inhibition [15]: 95%
Ka [16]: 13.6 min⁻¹
Activity [17]: 0%
inhibition [18]: 48%
Ks [19]: 0.67 µM
TIME [20]: No enzyme activity
TIME [21]: 0.25 h
Ks [22]: 0.93 µM
Rate [23]: 14 ka/Ks
TIME [24]: 0 h
TIME [25]: 0 h
TIME [26]: 0 h
inhibition [27]: 93%
Ka [28]: 12.9 min⁻¹
Activity [29]: 85%
inhibition [30]: 80%
Ratio [31]: 118 Io/Eo
Ratio [32]: 36 Io/Eo
Ratio [33]: 16 Io/Eo
Ratio [34]: 100 Io/Eo
Ratio [35]: 518 Io/Eo
Ratio [36]: 86 Io/Eo
Ratio [37]: 50 Io/Eo
inhibition [38]: 78%
Activity [39]: 0%
TIME [40]: No enzyme activity
Ks [41]: 0.16 µM
Rate [42]: 117 ka/Ks
Ka [43]: 18.6 min⁻¹
Compound: N=C(N)Nc1ccc(C2CC/C(=C\I)OC2=O)cc1 (stereo not drawn)
